The source of these data is ChEMBL document CHEMBL4350954, “Identification of Thienopyrimidine Scaffold as an Inhibitor of the ABC Transport Protein ABCC1 (MRP1) and Related Transporters Using a Combined Virtual Screening Approach” (J Med Chem, 2019).

Data set [1] in a line: Growth inhibition of MDCK2 cells co-expressing MRP1 (unknown origin) incubated for 72 hrs by MTT assay. Format: cell-based, Canis lupus familiaris, MDCK-II. To be noted: dog. In short, it runs like this:
(§1)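 MTT-based cytotoxicity assay giving GI50 of the compound alone in each listed parental, selected or transfected cell line.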
Background: Formazan colour is commonly taken as a measure of viable cells.

Data set [2] concerns the target T1, ATP-dependent translocase ABCB1 (Homo sapiens, UniProt P08183). In words: Reversal of ABCB1-mediated multidrug resistance in human A2780/ADR cells assessed as resistance factor by measuring [GI50(resistant cell line without or with compound)/ GI50(sensitive cell line)] at 1 uM incubated for 72 hrs by MTT assay (reference value: 49). Format: cell-based. In short, it runs like this:
(§2)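 MDR reversal assay with daunorubicin at 10 nM–10 µM, alone or with test compound at 0.5, 1, 5 or 10 µM. Resistant cells were ABCB1-overexpressing A2780/ADR or MDCK II MDR1, with sensitive A2780 or MDCK II cells as comparators. Resistance factor = resistant GI50 / sensitive GI50. EC50 was derived from resistance factors versus modulator concentration. Values are from ≥3 experiments in duplicate ± SEM.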

For data set [3], the target named is T1, ATP-dependent translocase ABCB1. In words: Reversal of ABCB1 (unknown origin)-mediated multidrug resistance in MDCK2 cells co-expressing MDR1 (unknown origin) assessed as resistance factor by measuring [GI50(resistant cell line without or with compound)/ GI50(sensitive cell line)] at 1 uM incubated for 72 hrs by MTT assay (reference value: 17). Format: cell-based. In outline: as §2

Data set [4] has as its target T2, Multidrug resistance-associated protein 1 (Homo sapiens, UniProt P33527). The experiment in a line: Reversal of ABCC1-mediated multidrug resistance in human H69AR cells assessed as resistance factor by measuring [GI50(resistant cell line without or with compound)/ GI50(sensitive cell line)] at 5 uM incubated for 72 hrs by MTT assay (reference value: 8.2). Format: cell-based.

The target of data set [5] is T1, ATP-dependent translocase ABCB1. The experiment in a line: Reversal of ABCB1 (unknown origin)-mediated multidrug resistance in MDCK2 cells co-expressing MDR1 (unknown origin) assessed as resistance factor by measuring [GI50(resistant cell line without or with compound)/ GI50(sensitive cell line)] at 0.5 uM incubated for 72 hrs by MTT assay (reference value: 17). Format: cell-based. In short, it runs like this:
as §2

Data set [6] has as its target T2, Multidrug resistance-associated protein 1. In words: Reversal of ABCC1 (unknown origin)-mediated multidrug resistance in MDCK2 cells co-expressing MRP1 (unknown origin) assessed as resistance factor by measuring [GI50(resistant cell line without or with compound)/ GI50(sensitive cell line)] at 1 uM incubated for 72 hrs by MTT assay (reference value: 7). Format: cell-based.

In data set [7] the target is T3, Broad substrate specificity ATP-binding cassette transporter ABCG2 (Homo sapiens, UniProt Q9UNQ0).
T3 sequence (Q9UNQ0 whole entry): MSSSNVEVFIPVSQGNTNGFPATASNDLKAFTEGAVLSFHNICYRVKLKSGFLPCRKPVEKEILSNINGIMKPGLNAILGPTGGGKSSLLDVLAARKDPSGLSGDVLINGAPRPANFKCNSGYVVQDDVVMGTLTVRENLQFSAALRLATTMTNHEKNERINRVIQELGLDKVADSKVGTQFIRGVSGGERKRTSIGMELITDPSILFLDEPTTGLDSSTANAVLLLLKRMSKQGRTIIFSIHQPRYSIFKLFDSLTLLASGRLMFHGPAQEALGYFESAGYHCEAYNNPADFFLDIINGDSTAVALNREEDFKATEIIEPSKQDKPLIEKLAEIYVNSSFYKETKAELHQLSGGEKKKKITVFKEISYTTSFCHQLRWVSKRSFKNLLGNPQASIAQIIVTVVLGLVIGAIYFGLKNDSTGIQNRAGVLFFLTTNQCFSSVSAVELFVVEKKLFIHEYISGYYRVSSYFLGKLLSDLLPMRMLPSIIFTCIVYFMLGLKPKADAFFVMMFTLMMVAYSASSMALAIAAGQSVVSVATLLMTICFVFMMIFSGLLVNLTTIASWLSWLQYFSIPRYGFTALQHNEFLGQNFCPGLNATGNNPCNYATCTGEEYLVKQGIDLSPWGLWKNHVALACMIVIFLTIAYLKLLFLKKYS
The experiment in a line: Non-competitive inhibition of ABCG2 (unknown origin)-mediated pheophorbide A transport in MDCK2 cells co-expressing BCRP (unknown origin) at 0.178 to 1 uM by Lineweaver-Burk plot analysis. Format: cell-based. In outline: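 Lineweaver-Burk kinetics of ABCG2-mediated pheophorbide A transport in transfected MDCK II BCRP cells. Pheophorbide A was used at 0.5, 0.6, 0.8, 1.0 and 1.5 µM. Inhibitor was used at 0.178, 0.316, 0.562 and 1.00 µM, with a zero-inhibitor control.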

Data set [8] is described as follows: Growth inhibition of MDCK2 cells incubated for 72 hrs by MTT assay. Format: cell-based, Canis lupus familiaris, MDCK-II. The note with it: dog. In outline: as §1
For data set [9], the system named is ABCC1 (MRP1). The experiment in a line: Therapeutic index, ratio of GI50 for human H69AR cells to IC50 for ABCC1 in human H69AR cells. To be noted: read-out: TI. Format: toxicity, cell-based. In short, it runs like this: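 Therapeutic ratio = GI50 from the MTT cytotoxicity assay / IC50 from the inhibition assay in the same cell line. The cell lines were H69AR (calcein AM, ABCC1), A2780/ADR (calcein AM, ABCB1) and MDCK II BCRP (pheophorbide A, ABCG2).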

For data set [10], the target named is T1, ATP-dependent translocase ABCB1. The experiment in a line: Inhibition of ABCB1 in human A2780/ADR cells preincubated for 30 mins followed by calcein AM addition and measured at 60 secs time interval by fluorescence assay. Format: cell-based.
Data set [11] in a line: Growth inhibition of human A2780 cells incubated for 72 hrs by MTT assay. Format: cell-based. In outline:
as §1

For data set [12], the target named is T3, Broad substrate specificity ATP-binding cassette transporter ABCG2. In words: Reversal of ABCG2 (unknown origin)-mediated multidrug resistance in MDCK2 cells co-expressing BCRP (unknown origin) assessed as resistance factor by measuring [GI50(resistant cell line without or with compound)/ GI50(sensitive cell line)] at 1 uM incubated for 72 hrs by MTT assay (reference value: 27). Format: cell-based.

For data set [13], the target named is ABCC1 (MRP1) (Homo sapiens, UniProt P33527). In words: Inhibition of ABCC1 in human H69AR cells at 10 uM preincubated for 30 mins followed by calcein-AM addition measured at 60 secs time interval by fluorescence assay relative to control. Format: cell-based. The note with it: probe calcein-AM. In short, it runs like this: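 Calcein AM accumulation assay in H69AR small-cell lung cancer cells, which express only ABCC1. Inhibited efflux lets calcein AM build up intracellularly, where esterases cleave it to fluorescent calcein. The screen used 10 µM, scaled to a standard ABCC1 inhibitor at 10 µM as 100%. Hits reaching ≥20% inhibition (+SEM) went on to IC50 curves, constrained to that 100% maximum. Values are means of ≥3 independent experiments in duplicate ± SEM.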

Data set [14] concerns the target T2, Multidrug resistance-associated protein 1. The experiment in a line: Reversal of ABCC1 (unknown origin)-mediated multidrug resistance in MDCK2 cells co-expressing MRP1 (unknown origin) assessed as resistance factor by measuring [GI50(resistant cell line without or with compound)/ GI50(sensitive cell line)] at 10 uM incubated for 72 hrs by MTT assay (reference value: 7). Format: cell-based.

Data set [15] is described as follows: Growth inhibition of MDCK2 cells co-expressing MDR1 (unknown origin) incubated for 72 hrs by MTT assay. The note with it: dog. Format: ADME, cell-based, Canis lupus familiaris, MDCK-II. In short, it runs like this:
as §1

T2 sequence (P33527 whole entry): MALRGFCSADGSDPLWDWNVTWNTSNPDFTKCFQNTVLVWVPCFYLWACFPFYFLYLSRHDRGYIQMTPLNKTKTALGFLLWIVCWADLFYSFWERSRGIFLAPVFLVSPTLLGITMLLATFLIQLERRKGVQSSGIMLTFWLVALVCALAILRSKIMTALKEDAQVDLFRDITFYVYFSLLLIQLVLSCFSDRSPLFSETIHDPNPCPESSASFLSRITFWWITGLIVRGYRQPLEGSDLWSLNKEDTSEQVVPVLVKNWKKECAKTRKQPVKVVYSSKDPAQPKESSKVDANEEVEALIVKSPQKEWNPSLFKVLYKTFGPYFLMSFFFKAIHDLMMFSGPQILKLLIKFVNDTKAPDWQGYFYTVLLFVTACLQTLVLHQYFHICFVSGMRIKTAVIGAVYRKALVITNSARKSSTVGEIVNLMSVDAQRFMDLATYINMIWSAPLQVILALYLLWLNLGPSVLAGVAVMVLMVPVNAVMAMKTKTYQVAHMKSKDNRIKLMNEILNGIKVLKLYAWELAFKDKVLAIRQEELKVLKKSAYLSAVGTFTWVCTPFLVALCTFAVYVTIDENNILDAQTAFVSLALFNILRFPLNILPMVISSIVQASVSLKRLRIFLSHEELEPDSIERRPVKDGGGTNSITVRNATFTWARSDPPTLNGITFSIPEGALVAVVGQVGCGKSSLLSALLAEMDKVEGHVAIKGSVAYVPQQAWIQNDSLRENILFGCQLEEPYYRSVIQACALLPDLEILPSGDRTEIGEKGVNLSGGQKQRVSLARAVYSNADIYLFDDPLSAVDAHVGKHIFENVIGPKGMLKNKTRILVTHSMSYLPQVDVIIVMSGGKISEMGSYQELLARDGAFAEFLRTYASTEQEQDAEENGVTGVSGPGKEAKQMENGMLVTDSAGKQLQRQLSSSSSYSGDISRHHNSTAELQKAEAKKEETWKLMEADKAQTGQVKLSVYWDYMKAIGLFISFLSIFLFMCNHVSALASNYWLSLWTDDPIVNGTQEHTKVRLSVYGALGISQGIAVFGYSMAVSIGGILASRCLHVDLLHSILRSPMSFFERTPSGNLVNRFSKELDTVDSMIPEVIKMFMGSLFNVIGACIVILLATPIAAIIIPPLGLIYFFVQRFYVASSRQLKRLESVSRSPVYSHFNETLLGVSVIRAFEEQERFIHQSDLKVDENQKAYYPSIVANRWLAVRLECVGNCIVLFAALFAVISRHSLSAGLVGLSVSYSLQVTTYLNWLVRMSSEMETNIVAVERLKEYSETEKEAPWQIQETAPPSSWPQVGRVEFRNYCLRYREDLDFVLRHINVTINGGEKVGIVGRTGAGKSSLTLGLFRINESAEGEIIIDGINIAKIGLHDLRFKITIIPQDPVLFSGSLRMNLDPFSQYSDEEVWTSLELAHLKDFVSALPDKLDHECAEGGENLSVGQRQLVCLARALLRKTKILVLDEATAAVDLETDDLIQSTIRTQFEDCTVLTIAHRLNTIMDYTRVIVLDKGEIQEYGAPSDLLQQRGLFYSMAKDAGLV
T1 sequence (P08183 whole entry): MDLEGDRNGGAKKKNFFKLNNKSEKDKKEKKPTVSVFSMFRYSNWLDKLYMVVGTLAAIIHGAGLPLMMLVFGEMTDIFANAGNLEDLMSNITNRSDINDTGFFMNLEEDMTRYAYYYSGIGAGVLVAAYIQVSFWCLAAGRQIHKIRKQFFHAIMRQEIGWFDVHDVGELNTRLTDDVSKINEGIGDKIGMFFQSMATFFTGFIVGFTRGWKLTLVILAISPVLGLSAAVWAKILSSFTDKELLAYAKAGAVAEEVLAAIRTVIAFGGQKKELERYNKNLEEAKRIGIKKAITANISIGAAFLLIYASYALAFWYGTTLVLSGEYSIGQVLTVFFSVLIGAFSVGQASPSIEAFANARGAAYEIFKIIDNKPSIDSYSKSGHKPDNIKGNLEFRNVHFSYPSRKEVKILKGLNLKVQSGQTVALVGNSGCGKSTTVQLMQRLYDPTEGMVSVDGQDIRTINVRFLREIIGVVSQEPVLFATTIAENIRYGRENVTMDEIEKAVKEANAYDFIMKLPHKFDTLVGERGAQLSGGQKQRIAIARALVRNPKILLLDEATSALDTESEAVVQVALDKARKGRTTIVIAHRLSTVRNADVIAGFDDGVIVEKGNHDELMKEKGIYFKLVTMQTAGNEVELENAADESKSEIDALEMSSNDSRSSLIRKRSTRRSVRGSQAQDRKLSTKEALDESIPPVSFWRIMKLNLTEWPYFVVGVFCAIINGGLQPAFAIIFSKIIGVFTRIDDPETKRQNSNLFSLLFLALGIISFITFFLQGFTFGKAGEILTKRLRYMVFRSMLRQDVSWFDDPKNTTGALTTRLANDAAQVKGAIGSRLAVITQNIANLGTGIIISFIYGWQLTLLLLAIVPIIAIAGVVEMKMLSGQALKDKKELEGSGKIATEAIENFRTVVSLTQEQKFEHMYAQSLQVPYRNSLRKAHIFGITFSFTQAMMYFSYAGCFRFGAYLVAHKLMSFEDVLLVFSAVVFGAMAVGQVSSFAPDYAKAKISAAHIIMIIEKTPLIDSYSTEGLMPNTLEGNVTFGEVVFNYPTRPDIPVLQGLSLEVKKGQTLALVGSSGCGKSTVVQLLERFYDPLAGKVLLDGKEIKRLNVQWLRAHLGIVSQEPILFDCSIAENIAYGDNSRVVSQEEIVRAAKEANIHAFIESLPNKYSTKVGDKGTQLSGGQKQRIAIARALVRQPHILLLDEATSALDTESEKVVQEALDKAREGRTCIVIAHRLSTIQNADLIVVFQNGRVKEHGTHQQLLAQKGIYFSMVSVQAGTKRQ
ABCC1 (MRP1) (Homo sapiens, UniProt P33527), sequence (P33527 whole entry): as the sequence (P33527 whole entry) above

Take `CC1CCc2c(sc3nc(-c4cccnc4)nc(N4CCN(C(C(N)=O)c5ccccc5)CC4)c23)C1` (stereo not given): the GI50 at 72 h turned out to be 42.4 µM in data set [1], 27 µM in data set [8], 24.6 µM in [11] and 25 µM in data set [15]. Moreover, the RatioGI50 in data set [2] was determined as 20; in data set [3] it was 4.3; in data set [4], 3.8; in [5], 7.1; in [6], 3.4; in data set [12], 17. In [14], the RatioGI50 is reported as 1.4. Moreover, in [7], the “inhibition (INH)” value was “Active”. In the data set with ABCC1 (MRP1) [9], the selectivity ratio was 11.3. For the same compound, the concentration for half-maximal inhibition (IC50) in data set [10] was 1.73 µM. Besides, on ABCC1 (MRP1) [13], the inhibition at 1 min, 10 µM was at least 20%.

A word on the GI50: it is the concentration at which growth is held to half of that of the control. Low readings indicate more potent growth inhibition, high ones less potent growth inhibition. A word on the IC50: it is the concentration that inhibits the measured activity by half. By inhibition is commonly meant the change of the read-out against control, counted positive when it falls.
